Source: the EternaBench riboswitch data

Test system: MS2 coat protein
Assay: apparent Kd, MS2 coat protein; higher = weaker binding; RNA-MaP array; FMN 200 µM where present
Procedure, shortened: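 Two titrations, one without ligand and one with constant ligand, were run with SNAP-549-labelled MS2 coat protein from 0.7 or 1.5 nM, doubling to 3 µM. The targets were designs transcribed by stalled E. coli RNA polymerase on Illumina sequencing-chip clusters, in 100 mM Tris-HCl pH 7.5, 80 mM KCl, 4 mM MgCl2, BSA, DTT, yeast tRNA and Tween-20. The apparent Kd is the median of filtered per-cluster binding-curve fits, with green signal normalised to red-channel RNA signal and control-cluster median Fmax.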

[1] = designed as: OFF switch for flavin mononucleotide, no ligand
[2] = ligand present: flavin mononucleotide, designed as: OFF switch for flavin mononucleotide
[3] = designed as: ON switch for flavin mononucleotide, no ligand
[4] = ligand present: flavin mononucleotide, designed as: ON switch for flavin mononucleotide

Row | Sequence | apparent Kd [1] [nM] | apparent Kd [2] [nM] | apparent Kd [3] [nM] | apparent Kd [4] [nM]
1 | UCUAAUUAGUGAGGAUAUGCAUAAUUUAUAACUGCAGAAGGCACAAACCUCAAGACAUGAGGAUCACCCAUGUGGAAUAUAGAU | 93.8 | 215 |  | 
2 | UCUAGACAUGAGGAUCACCCAUGUGAGGAUAUGAUGCGAUCGUCGAAAGACGAUAGCAUCAGAAGGCACAUAUG | 154 | 469 |  | 
3 | UCUAUGUAGAUUCAUCAAUACAGUAAGGAUAUGAGAUACAUGAGGAUCACCCAUGUGCAUGUGGAUUAGAAGGUACAAUUAACU | 293 | 188 |  | 
4 | UCUCGAUGUGUAGGAUAUCUGAUCACUAUGACAAGAGAAGGGCACAUGAGGAUCACCCAUGUGGAGGACCACUGGUUCAGAUUA | 35.8 | 64.9 |  | 
5 | UCUGCCGCCGUGAGGAUAUGCCCAAACAAACGCGGGCAGAAGGCACAUGAGGAUCACCCAUGUCCCGCGGUUUU | 19.6 | 36.3 |  | 
6 | UCUGCCGCCGUGAGGAUAUGCCCAAAUAAAAGCGGGCAGAAGGCACAUGAGGAUCACCCAUGUCCUGCGGUUUU | 22.1 | 93.6 |  | 
7 | UGAAAGCUAGGAUAUACAUGAGGAUCACCCAUGUACCGGCUUGGCCCUGGUCCAAAGUGUAGAAGGAGCACGCC | 28.2 | 50.3 |  | 
8 | UGAAAUCAUGUAGGAUAUGCAUGGCGAAGCUACGCAGAAGGACAUGAGGAUCACCCAUGUUAUAGCUACCCAGUUCGGUGGCAC | 46 | 136 |  | 
9 | UGAAUCAUGCCAUGCGCUGACAUGAGGAUCACCCAUGUGUACAAGGAUAUGUUGGUCGACGAUCGGCAGAAGGUGUAAUGGGAU | 319 | 764 |  | 
10 | UGACGGAGCUGAGGAUAUAACAUGAGGAUCACCCAUGUAAGUCUCCAGGAAACUGGAGACAAAUGUUAGAAGGCAGCUCCGUCA | 39.4 | 50.7 |  | 
11 | UGACGGCACACAGGAUAUAGCGCAGAAAGUACGCUAGAAGGGUGAGCACUCGUCCGGGCACAUGAGGAUCACCCAUGUCGUCGA |  |  | 204 | 472
12 | UGAGAUCAUGUAGGAUAUGCAUGGCGAAGCUACGCAGAAGGACAUGAGGAUCACCCAUGUUAUAGCUACCCAGUUCGGUGGCAA | 44.4 | 86.7 |  | 
13 | UGAGAUGUAGUAGGAUAUCAGGUUACAUGAGGAUCACCCAUGUUAGAUUGGUGGAUAGAUGUUGAUGAGAAGGACUUUUGAGUU | 63.5 | 100 |  | 
14 | UGAGCAACAGGAUAUAUGUGGCGUCCGUGAGGACGAAGGUUACAUGAGGAUCACCCAUGUAGAAGGGUUGUUCU | 169 | 366 |  | 
15 | UGAGCAUCAGGAUAUACGUGACGACCGUGAGGUCGAAGGUUACAUGAGGAUCACCCAUGUAGAAGGGAUGUUCU | 26.5 | 57.9 |  | 
16 | UGAGCAUGAGGAUAUACUUGGCGUGCGUGAGCACGAGGUUUACAUGAGGAUCACCCAUGUAGAAGGCAUGUUCU | 18.2 | 51.6 |  | 
17 | UGAGCCGGCACUGAGGAUAUUCAUAUUUAAACAUGAGGAUCACCCAUGUAGGCCAGAAGGCCUUGGGAGAAGGCAGGUCGGCUCU |  |  | 399 | 24.6
18 | UGAGCCUCGUGAGGAUAUACAUGAGGAUCACCCAUGUAAAUGGAAUAACGGAGGAAACUCCGAAUGUAGAAGGCACGAGGCUCA | 81.3 | 840 |  | 
19 | UGAUAGGACAGAGGAUAUACAGAUAGGAUCUACUAUCAAACAAUCCUGACAUGAGGAUCACCCAUGUAGAAGGCUGUCCUAUCU | 22.5 | 86.5 |  | 
20 | UGAUAGGACAGAGGAUAUACAGAUAGGAUCUACUAUCAAACAUUCCUGACAUGAGGAUCACCCAUGUAGAAGGCUGUCCUAUCU | 21.9 | 72.8 |  | 
21 | UGAUAGGACAGAGGAUAUACCGAUAGGAUCUACUAUCGAAGAAUCCUUACAUGAGGAUCACCCAUGUAGAAGGCUGUCCUAUCU | 20.4 | 29.6 |  | 
22 | UGAUCGAGAGAUCUUAGAUUCUGGUAGGAUAUACAUAAUGUAAUAUAGACAUGAGGAUCACCCAUGUAGAAGGACUAGAGUCUA | 8.49 | 24.3 |  | 
23 | UGAUCUAUGUAGAAGGCCCAUAUCUAUAUUUAGGGAGGAUAUACAUGAGGAUCACCCAUGUAUAGAGCUAGUGGACUGGUCACC | 37.7 | 48.1 |  | 
